Reference: ChEMBL document CHEMBL4052830, “Dual Nicotinic Acetylcholine Receptor α4β2 Antagonists/α7 Agonists: Synthesis, Docking Studies, and Pharmacological Evaluation of Tetrahydroisoquinolines and Tetrahydroisoquinolinium Salts” (J Med Chem, 2018)
Activity calls are given as the source filed them. No cut-off for these calls is given here.

Key:
[1] = target: Neuronal acetylcholine receptor; alpha4/beta2 (Rattus norvegicus, UniProt P09483+P12390); test: Displacement of [3H]epibatidine from rat alpha4beta2 nAChR expressed in HEK293 cell membranes after 4 hrs by scintillation counting method
Outline: (§1)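 Membranes from HEK293 lines stably expressing α3β4, α4β4 or α4β2 nAChR, [3H]epibatidine competition binding. Ki came from concentration-inhibition curves. Means of 3–5 experiments in duplicate.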

[2] = target: Neuronal acetylcholine receptor; alpha4/beta4 (Rattus norvegicus, UniProt P09483+P12392); test: Displacement of [3H]epibatidine from rat alpha4beta4 nAChR expressed in HEK293 cell membranes after 4 hrs by scintillation counting method; outline: as §1
[3] = target: T1, Neuronal acetylcholine receptor; alpha3/beta4 (Rattus norvegicus, UniProt P04757+P12392); test: Displacement of [3H]epibatidine from rat alpha3beta4 nAChR expressed in HEK293 cell membranes after 4 hrs by scintillation counting method; outline: as §1
[4] = target: T1, Neuronal acetylcholine receptor; alpha3/beta4; test: Antagonist activity at rat alpha3beta4 nAChR expressed in HEK293 cells assessed as inhibition of (S)-nicotine-induced […] response measured up to 90 secs by FMP assay; type: cell-based
Outline: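 Rat α3β4 nAChR in stably expressing HEK293 cells, FLIPR Membrane Potential Blue assay. Antagonist mode against (S)-nicotine at EC70–EC90. IC50 derived from concentration-inhibition curves. Means of 3–5 experiments in duplicate.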

[5] = target: Nicotinic acetylcholine receptor alpha-4/beta-2 (Mus musculus, UniProt Q8R493+Q9ERK7); test: Antagonist activity at mouse alpha4beta2 nAChR expressed in HEK293 cells assessed as inhibition of (S)-nicotine-induced […] response measured up to 90 secs by FMP assay; type: cell-based
Outline: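 Mouse α4β2 nAChR in stably expressing HEK293T cells, FLIPR Membrane Potential Blue assay. IC50 came from concentration-inhibition curves. Means of 3–5 experiments in duplicate.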

[6] = target: T2, Neuronal acetylcholine receptor subunit alpha-7 (Homo sapiens, UniProt P36544); test: Antagonist activity at human alpha7 nAChR expressed in HEK293 cells co-expressing Ric-3/NACHO assessed as inhibition of ACh-induced calcium mobilization measured up to 90 secs in presence of PNU-120596 by FLIPR assay; type: cell-based
Outline: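 Human α7 nAChR stably co-expressed with Ric-3/NACHO in HEK293 cells. Antagonist mode in the Ca2+/Fluo-4 assay: test ligand inhibits acetylcholine at EC70–EC90, with 3 μM PNU-120596 in the buffer. IC50 came from concentration-inhibition curves. Means of 3–5 experiments run in duplicate.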

[7] = target: T2, Neuronal acetylcholine receptor subunit alpha-7; test: Agonist activity at human alpha7 nAChR expressed in HEK293 cells co-expressing Ric-3/NACHO assessed as induction of calcium mobilization measured up to 90 secs in presence of PNU-120596 by FLIPR assay; type: cell-based
Outline: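 Human α7 nAChR stably co-expressed with Ric-3 and NACHO in HEK293 cells, Ca2+/Fluo-4 fluorescence assay. Assay buffer held 3 μM PNU-120596 (α7 PAM) to slow desensitization. Agonist concentration-response curves gave EC50 and Rmax. Means of 3–5 experiments run in duplicate.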

[8] = target: T2, Neuronal acetylcholine receptor subunit alpha-7; test: Agonist activity at human alpha7 nAChR expressed in HEK293 cells co-expressing Ric-3/NACHO assessed as induction of calcium mobilization at 30 uM measured up to 90 secs in presence of PNU-120596 by FLIPR assay; type: cell-based

Neuronal acetylcholine receptor; alpha4/beta2, sequence (P09483 whole entry): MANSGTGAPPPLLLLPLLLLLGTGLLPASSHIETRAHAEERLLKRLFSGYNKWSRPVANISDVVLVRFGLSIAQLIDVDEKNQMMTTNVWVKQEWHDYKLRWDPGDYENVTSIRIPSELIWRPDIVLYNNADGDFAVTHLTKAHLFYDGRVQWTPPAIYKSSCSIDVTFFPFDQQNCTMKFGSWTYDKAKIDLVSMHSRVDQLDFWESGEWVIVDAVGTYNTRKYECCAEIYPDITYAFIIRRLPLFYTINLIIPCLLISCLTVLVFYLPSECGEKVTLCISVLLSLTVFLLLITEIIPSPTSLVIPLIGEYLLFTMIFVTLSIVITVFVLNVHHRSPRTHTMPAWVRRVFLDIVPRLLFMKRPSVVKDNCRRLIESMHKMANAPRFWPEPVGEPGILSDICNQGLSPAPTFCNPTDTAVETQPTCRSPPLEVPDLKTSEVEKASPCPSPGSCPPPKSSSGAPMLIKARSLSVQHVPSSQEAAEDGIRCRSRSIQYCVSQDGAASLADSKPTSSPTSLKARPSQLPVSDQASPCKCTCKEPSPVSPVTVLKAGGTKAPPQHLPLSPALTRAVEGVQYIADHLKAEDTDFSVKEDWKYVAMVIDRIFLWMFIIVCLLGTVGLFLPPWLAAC
Neuronal acetylcholine receptor; alpha4/beta2, sequence (P12390 whole entry): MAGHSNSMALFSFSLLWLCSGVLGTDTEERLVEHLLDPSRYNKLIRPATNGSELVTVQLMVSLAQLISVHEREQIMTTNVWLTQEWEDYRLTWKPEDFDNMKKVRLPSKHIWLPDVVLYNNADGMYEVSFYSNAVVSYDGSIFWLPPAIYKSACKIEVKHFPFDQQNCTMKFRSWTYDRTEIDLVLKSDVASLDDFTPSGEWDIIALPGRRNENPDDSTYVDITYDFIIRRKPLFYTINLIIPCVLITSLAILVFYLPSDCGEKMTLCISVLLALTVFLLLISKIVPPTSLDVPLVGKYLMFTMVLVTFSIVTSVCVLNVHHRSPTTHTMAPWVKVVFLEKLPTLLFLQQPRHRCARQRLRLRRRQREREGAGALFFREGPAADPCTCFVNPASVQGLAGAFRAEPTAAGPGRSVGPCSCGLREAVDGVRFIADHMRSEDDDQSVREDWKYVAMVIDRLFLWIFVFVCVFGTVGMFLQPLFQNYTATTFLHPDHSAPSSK
Neuronal acetylcholine receptor; alpha4/beta4, sequence (P09483 whole entry): as the sequence (P09483 whole entry) above
Neuronal acetylcholine receptor; alpha4/beta4, sequence (P12392 whole entry): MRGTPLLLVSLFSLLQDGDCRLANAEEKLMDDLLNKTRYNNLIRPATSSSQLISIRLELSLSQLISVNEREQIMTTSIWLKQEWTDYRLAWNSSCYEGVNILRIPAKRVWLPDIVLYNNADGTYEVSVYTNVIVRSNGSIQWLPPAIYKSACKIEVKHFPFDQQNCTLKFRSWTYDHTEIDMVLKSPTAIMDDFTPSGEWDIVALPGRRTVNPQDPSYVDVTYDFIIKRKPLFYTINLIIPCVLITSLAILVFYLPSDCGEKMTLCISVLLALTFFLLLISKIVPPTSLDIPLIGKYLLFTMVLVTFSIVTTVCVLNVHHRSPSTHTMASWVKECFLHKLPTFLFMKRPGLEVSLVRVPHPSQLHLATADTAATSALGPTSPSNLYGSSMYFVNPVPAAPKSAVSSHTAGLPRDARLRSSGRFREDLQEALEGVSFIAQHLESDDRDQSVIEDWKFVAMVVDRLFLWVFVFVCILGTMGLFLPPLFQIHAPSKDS
Nicotinic acetylcholine receptor alpha-4/beta-2, sequence (Q9ERK7 whole entry): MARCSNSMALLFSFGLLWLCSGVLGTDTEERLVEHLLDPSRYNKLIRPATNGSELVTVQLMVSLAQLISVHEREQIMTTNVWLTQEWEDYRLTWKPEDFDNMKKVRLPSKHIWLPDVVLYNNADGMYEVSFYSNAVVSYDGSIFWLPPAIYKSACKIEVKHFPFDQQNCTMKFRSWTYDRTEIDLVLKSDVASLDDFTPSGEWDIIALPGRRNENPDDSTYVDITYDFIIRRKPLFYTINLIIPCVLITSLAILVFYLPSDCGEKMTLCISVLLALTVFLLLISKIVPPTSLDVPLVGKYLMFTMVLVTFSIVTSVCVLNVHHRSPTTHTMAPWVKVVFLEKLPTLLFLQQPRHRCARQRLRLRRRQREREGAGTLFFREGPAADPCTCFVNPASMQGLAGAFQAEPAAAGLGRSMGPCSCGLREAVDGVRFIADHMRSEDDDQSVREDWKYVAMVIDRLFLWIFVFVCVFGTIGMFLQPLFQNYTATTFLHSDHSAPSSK
Nicotinic acetylcholine receptor alpha-4/beta-2, sequence (Q8R493 whole entry): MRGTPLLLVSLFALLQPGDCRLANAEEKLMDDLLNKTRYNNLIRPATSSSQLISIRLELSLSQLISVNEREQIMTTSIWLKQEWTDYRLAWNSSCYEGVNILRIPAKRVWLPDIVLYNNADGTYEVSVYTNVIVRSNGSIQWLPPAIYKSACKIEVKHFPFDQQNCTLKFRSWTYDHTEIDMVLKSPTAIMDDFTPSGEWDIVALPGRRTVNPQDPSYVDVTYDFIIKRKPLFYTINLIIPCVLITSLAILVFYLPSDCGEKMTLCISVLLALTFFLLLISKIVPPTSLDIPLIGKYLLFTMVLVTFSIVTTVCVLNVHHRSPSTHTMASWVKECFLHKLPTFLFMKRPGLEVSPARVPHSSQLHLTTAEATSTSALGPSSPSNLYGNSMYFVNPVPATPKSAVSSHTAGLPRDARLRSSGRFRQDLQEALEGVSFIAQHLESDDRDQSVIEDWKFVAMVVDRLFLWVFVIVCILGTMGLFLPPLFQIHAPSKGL
T1 sequence (P04757 whole entry): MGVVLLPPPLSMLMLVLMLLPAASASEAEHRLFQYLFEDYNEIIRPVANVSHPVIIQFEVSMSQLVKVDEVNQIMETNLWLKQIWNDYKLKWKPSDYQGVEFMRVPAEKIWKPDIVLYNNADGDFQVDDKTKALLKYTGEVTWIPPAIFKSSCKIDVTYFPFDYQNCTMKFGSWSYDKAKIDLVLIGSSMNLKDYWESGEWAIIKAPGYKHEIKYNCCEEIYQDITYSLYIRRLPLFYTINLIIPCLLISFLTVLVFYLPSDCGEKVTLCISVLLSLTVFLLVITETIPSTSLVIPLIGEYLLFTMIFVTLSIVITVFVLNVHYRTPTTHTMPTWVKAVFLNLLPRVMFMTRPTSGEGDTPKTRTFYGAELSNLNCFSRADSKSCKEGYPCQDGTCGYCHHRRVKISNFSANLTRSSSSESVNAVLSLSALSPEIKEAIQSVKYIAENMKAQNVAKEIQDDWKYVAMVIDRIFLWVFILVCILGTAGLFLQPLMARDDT
T1 sequence (P12392 whole entry): as the sequence (P12392 whole entry) above
T2 sequence (P36544 whole entry): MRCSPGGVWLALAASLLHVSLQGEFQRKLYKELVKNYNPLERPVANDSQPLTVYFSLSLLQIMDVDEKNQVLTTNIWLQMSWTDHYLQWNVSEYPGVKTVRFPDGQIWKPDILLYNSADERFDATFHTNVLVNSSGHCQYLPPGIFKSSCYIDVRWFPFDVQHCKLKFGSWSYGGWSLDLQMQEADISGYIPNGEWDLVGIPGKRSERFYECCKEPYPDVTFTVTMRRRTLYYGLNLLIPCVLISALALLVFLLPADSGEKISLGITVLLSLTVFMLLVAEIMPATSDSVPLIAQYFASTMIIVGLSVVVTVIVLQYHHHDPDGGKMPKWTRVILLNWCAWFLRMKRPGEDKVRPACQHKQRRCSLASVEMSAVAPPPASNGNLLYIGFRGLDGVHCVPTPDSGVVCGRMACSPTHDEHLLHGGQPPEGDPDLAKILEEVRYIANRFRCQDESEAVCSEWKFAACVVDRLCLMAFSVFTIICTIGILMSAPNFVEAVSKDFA

| SMILES | Ki [1] | Ki [2] | Ki [3] | IC50 [4] | IC50 [5] | IC50 [6] | EC50 [7] | Activity [8] |
| --- | --- | --- | --- | --- | --- | --- | --- | --- |
| COc1cc2c(cc1OCc1ccccc1)CCN(C)C2 | 2.9 µM | 300 µM | 300 µM | 100 µM | 24 µM | 30 µM | – | – |
| COc1ccc2c(c1)CCN(C)C2 | 2.6 µM | 25 µM | 100 µM | > 100 µM | 6.2 µM | > 100 µM | > 100 µM | – |
| c1ccc2c(c1)CCN1CCCC21 (stereo unspecified) | 8.5 µM | 100 µM | 100 µM | > 100 µM | 15 µM | 100 µM | – | – |
| COc1cc2c(cc1OC)CN(C)CC2 | – | – | – | – | – | > 100 µM | > 100 µM | – |
| COc1cc2c(cc1OC)[C@H]1CCCN1CC2 | 2.5 µM | 100 µM | 100 µM | > 100 µM | 16 µM | > 100 µM | > 100 µM | – |
| COc1ccc2c(c1)CC[N+](C)(C)C2 | 0.68 µM | 1.5 µM | 9.3 µM | > 100 µM | 1.4 µM | – | 4.4 µM | – |
| COc1ccc2c(c1)C1CCC[N+]1(C)CC2 (stereo unspecified) | 0.23 µM | 0.92 µM | 9.3 µM | 50 µM | 1.8 µM | – | 1.2 µM | – |
| COc1cc2c(cc1OC)C[N+](C)(Cc1ccccc1)CC2 (stereo unspecified) | 30 µM | > 300 µM | 300 µM | > 300 µM | 30 µM | 2 µM | – | – |
| CCC[N+]1(C)CCc2cc(OC)c(OC)cc2C1 (stereo unspecified) | 14 µM | 300 µM | 300 µM | > 300 µM | 30 µM | > 100 µM | > 100 µM | – |
| C[N+]12CCC[C@H]1c1cc3c(cc1CC2)OCO3 (stereo partly specified) | 25 µM | 25 µM | 25 µM | > 100 µM | > 100 µM | – | 5.4 µM | – |
| COc1cc2c(cc1O)C[N+](C)(C)CC2 | 0.4 µM | 8.9 µM | 25 µM | > 100 µM | 1.2 µM | – | 0.99 µM | – |
| COc1ccc(CC2c3cc(OC)c(OC)cc3CCN2C)cc1OC (stereo unspecified) [LAUDANOSINE] | 100 µM | > 100 µM | > 100 µM | > 100 µM | > 100 µM | > 100 µM | > 100 µM | – |
| CN1CCc2cc3c(cc2C1)OCO3 | 17 µM | – | – | – | – | > 100 µM | > 100 µM | – |
| COc1cc2c(cc1OC)[C@@H]1CCC[N+]1(C)CC2 (stereo partly specified) | 25 µM | 7.5 µM | 25 µM | > 100 µM | > 100 µM | – | 6.5 µM | – |
| COc1ccc2c(c1)C1CCCN1CC2 (stereo unspecified) | 1.4 µM | 3.3 µM | 100 µM | > 100 µM | 9.1 µM | – | – | Active |
| C[N+]12CCCC1c1ccccc1CC2 (stereo unspecified) | 17 µM | 25 µM | 50 µM | > 100 µM | 50 µM | – | 2.2 µM | – |
| COc1cc2c(cc1OC)C1CCCN1CC2 (stereo unspecified) | 4.6 µM | – | 100 µM | – | 30 µM | > 100 µM | > 100 µM | – |
| COC1CC=C2CCN3CCC4=C(CC(=O)OC4)[C@]23C1 (stereo partly specified) | 0.65 µM | 25 µM | 100 µM | 100 µM | 0.6 µM | 100 µM | – | – |
| COc1cc2c(cc1OC)[C@@H]1CCCN1CC2 | > 100 µM | > 100 µM | > 100 µM | > 100 µM | > 100 µM | > 100 µM | > 100 µM | – |
| COc1cc2c(cc1O)CN(C)CC2 | – | – | 100 µM | 100 µM | – | > 100 µM | > 100 µM | – |
| COc1cc2c(cc1OCc1ccccc1)CN(C)CC2 | 15 µM | 300 µM | 300 µM | > 300 µM | 23 µM | 30 µM | – | – |
| C=CC[N+]1(C)CCc2cc(OC)c(OC)cc2C1 (stereo unspecified) | 30 µM | 300 µM | > 300 µM | > 300 µM | 30 µM | > 100 µM | > 100 µM | – |
| COc1cc2c(cc1OCc1ccccc1)C1CCCN1CC2 (stereo unspecified) | 50 µM | 300 µM | 300 µM | > 100 µM | 50 µM | 11 µM | – | – |
| c1c2c(cc3c1OCO3)C1CCCN1CC2 (stereo unspecified) | 0.5 µM | 9.3 µM | > 100 µM | – | 2.3 µM | – | – | Active |
| COc1ccc2c(c1)CC[N+]1(C)CCCC21 (stereo unspecified) | 3.6 µM | 12 µM | 25 µM | 100 µM | 30 µM | – | 5.2 µM | – |
| COc1cc2c(cc1OC)C[N+](C)(C)CC2 | 0.63 µM | 50 µM | 100 µM | > 300 µM | 11 µM | – | 9 µM | – |
| COc1ccc2c(c1)CCN1CCCC21 (stereo unspecified) | 25 µM | 100 µM | > 100 µM | > 100 µM | 100 µM | > 100 µM | > 100 µM | – |
| COc1cc2c(cc1OC)C1CCC[N+]1(C)CC2 (stereo unspecified) | 2.4 µM | 30 µM | 50 µM | 100 µM | 30 µM | – | 7.5 µM | – |
| COc1cc2c(cc1OCc1ccccc1)CCN1CCCC21 (stereo unspecified) | 6.3 µM | 300 µM | 100 µM | 100 µM | 30 µM | 5.7 µM | – | – |
| COc1cc2c(cc1OC)[C@H]1CCC[N+]1(C)CC2 (stereo partly specified) | 2.4 µM | 25 µM | 25 µM | > 100 µM | 7.2 µM | – | 5.1 µM | – |
